Our source for the MIC values is ChEMBL document CHEMBL1124364, “3-Sulfonyl-1-carba-1-dethiacephems” (1989).

The structures appear in SMILES notation. In brackets after ≈: the same amount, converted by molar mass. A value given as a limit tells only on which side of the number the result lay.

Format in all cases: functional
In test [1] the test system is Enterobacter cloacae. In words: Minimum inhibitory concentration against Enterobacter cloacae (265A beta-lactamase containing). The method in brief: (§1)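 Agar dilution: compounds diluted in 0.1 M phosphate buffer pH 7.0 and incorporated into Mueller-Hinton agar with 1% Bacto-Supplement C at 50 °C. Fresh overnight cultures diluted to about 1×10^4 cells/µL; 1 µL spotted on plates. Incubated overnight at 35 °C in ambient air. MIC taken as the lowest concentration preventing visible growth.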

Test [2] concerns Enterobacter cloacae. In words: Minimum inhibitory concentration against Enterobacter cloacae (EB5). In a few lines: as §1
Test [3] has as its system Escherichia coli. The test is described as follows: Minimum inhibitory concentration against Escherichia coli (EC14). The method in brief:
as §1

The test system of test [4] is Escherichia coli. In words: Minimum inhibitory concentration against Escherichia coli (TEM beta-lactamase containing). The method in brief:
as §1

The subject of test [5] is Haemophilus influenzae. In words: Minimum inhibitory concentration against Haemophilus influenzae (C.L.). In a few lines: as §1
The test system of test [6] is Klebsiella. The test is described as follows: Minimum inhibitory concentration against Klebsiella (KAE beta-lactamase containing). In a few lines: as §1
Test [7] concerns Klebsiella. The test is described as follows: Minimum inhibitory concentration against Klebsiella (X26). In a few lines:
as §1

Test [8] relates to Morganella morganii. The test is described as follows: Minimum inhibitory concentration against Proteus morganii (PR 15). In a few lines:
as §1

Test [9] relates to Pseudomonas aeruginosa. The test is described as follows: Minimum inhibitory concentration against Pseudomonas aeruginosa (X528). In a few lines:
as §1

Test [10] relates to Providencia rettgeri. The test is described as follows: Minimum inhibitory concentration against Proteus rettgeri (C24). The method in brief:
as §1

Test [11] relates to Salmonella. The test is described as follows: Minimum inhibitory concentration against Salmonella (X514). In a few lines: as §1
For test [12], the system named is Staphylococcus epidermidis. The test is described as follows: Minimum inhibitory concentration against Staphylococcus epidermidis (222). The method in brief: as §1
Test [13] has as its system Streptococcus pyogenes. In words: Minimum inhibitory concentration against Streptococcus pyogenes (C203). In a few lines:
as §1

Test [14] has as its system Streptococcus pneumoniae. In words: Minimum inhibitory concentration against Streptococcus pneumoniae (PARK). The method in brief: as §1
Test [15] concerns Staphylococcus aureus. In words: Minimum inhibitory concentration against Staphylococcus aureus (X1.1). The method in brief:
as §1

Setting [16] is: Enterobacter cloacae, read-out: MIC.
Where [17] appears, read: Escherichia coli, read-out: MIC.
Setting [18] is: Haemophilus influenzae, read-out: MIC.
The mark [19] stands for this setting: Morganella morganii, read-out: MIC.
Where [20] appears, read: Pseudomonas aeruginosa, read-out: MIC.
[21] abbreviates: Providencia rettgeri, read-out: MIC.
The mark [22] stands for this setting: Staphylococcus epidermidis, read-out: MIC.
The mark [23] stands for this setting: Streptococcus pyogenes, read-out: MIC.
The mark [24] stands for this setting: Streptococcus pneumoniae, read-out: MIC.
The mark [25] stands for this setting: Staphylococcus aureus, read-out: MIC.

On to `CO/N=C(/C(=O)N[C@@H]1C(=O)N2C(C(=O)O)=C(S(=O)(=O)c3cccs3)CC[C@H]12)c1csc(N)n1`, for which the MIC in [1] (setting [16]) is greater than 128 µg/mL; in test [2] (setting [16]), 8 µg/mL (≈ 15.6 µM); in [3] (setting [17]), 2 µg/mL (≈ 3.91 µM); in test [4] (setting [17]), 128 µg/mL (≈ 250 µM); in test [5] (setting [18]), 1 µg/mL (≈ 1.95 µM); in test [6] (Klebsiella, read-out: MIC), greater than 128 µg/mL. Moreover, the MIC in test [7] (Klebsiella, read-out: MIC) is 2 µg/mL (≈ 3.91 µM); in [8] (setting [19]), 64 µg/mL (≈ 125 µM); in test [9] (setting [20]), greater than 128 µg/mL; in test [10] (setting [21]), 64 µg/mL (≈ 125 µM); in test [11] (Salmonella, read-out: MIC), 0.5 µg/mL (≈ 0.977 µM); in test [12] (setting [22]), 16 µg/mL (≈ 31.3 µM). Further, the MIC was found to be 0.015 µg/mL (≈ 0.0293 µM) in test [13] (setting [23]), 0.03 µg/mL (≈ 0.0586 µM) in test [14] (setting [24]) and 4 µg/mL (≈ 7.82 µM) in test [15] (setting [25]).

As for `CO/N=C(/C(=O)N[C@@H]1C(=O)N2C(C(=O)O)=C(S(=O)(=O)c3cccnc3)CC[C@H]12)c1csc(N)n1`, the MIC was greater than 128 µg/mL in test [1] (setting [16]); 16 µg/mL (≈ 31.6 µM) in test [2] (setting [16]); 1 µg/mL (≈ 1.97 µM) in test [3] (setting [17]); 4 µg/mL (≈ 7.9 µM) in test [4] (setting [17]); 1 µg/mL (≈ 1.97 µM) in test [5] (setting [18]); greater than 128 µg/mL in [6] (Klebsiella, read-out: MIC). For the same compound, the MIC is 2 µg/mL (≈ 3.95 µM) in test [7] (Klebsiella, read-out: MIC); greater than 128 µg/mL in [8] (setting [19]); greater than 128 µg/mL in test [9] (setting [20]); greater than 128 µg/mL in test [10] (setting [21]); 2 µg/mL (≈ 3.95 µM) in [11] (Salmonella, read-out: MIC); 32 µg/mL (≈ 63.2 µM) in test [12] (setting [22]). For the same compound, the MIC in test [13] (setting [23]) was found to be 0.06 µg/mL (≈ 0.118 µM); in [14] (setting [24]) it was 0.125 µg/mL (≈ 0.247 µM); in [15] (setting [25]), 16 µg/mL (≈ 31.6 µM).

In the case of `CO/N=C(/C(=O)N[C@@H]1C(=O)N2C(C(=O)O)=C(S(C)(=O)=O)CC[C@H]12)c1csc(N)n1`, the MIC in test [1] (setting [16]) is greater than 128 µg/mL; in test [2] (setting [16]), 2 µg/mL (≈ 4.51 µM); in [3] (setting [17]), 0.25 µg/mL (≈ 0.564 µM); in test [4] (setting [17]), 1 µg/mL (≈ 2.25 µM); in test [5] (setting [18]), 0.25 µg/mL (≈ 0.564 µM); in test [6] (Klebsiella, read-out: MIC) it was 64 µg/mL (≈ 144 µM). For the same compound, the MIC is 0.06 µg/mL (≈ 0.135 µM) in test [7] (Klebsiella, read-out: MIC); 1 µg/mL (≈ 2.25 µM) in test [8] (setting [19]); greater than 128 µg/mL in test [9] (setting [20]); 0.5 µg/mL (≈ 1.13 µM) in test [10] (setting [21]); 0.125 µg/mL (≈ 0.282 µM) in [11] (Salmonella, read-out: MIC); 32 µg/mL (≈ 72.2 µM) in test [12] (setting [22]). In addition, the MIC was determined as 0.06 µg/mL (≈ 0.135 µM) in [13] (setting [23]), 0.06 µg/mL (≈ 0.135 µM) in test [14] (setting [24]) and 16 µg/mL (≈ 36.1 µM) in test [15] (setting [25]).

As for `CS(=O)(=O)C1=C(C(=O)O)N2C(=O)[C@@H](NC(=O)COc3ccccc3)[C@H]2SC1` (stereo in doubt; 7 (1-S)), the MIC came out at 128 µg/mL (≈ 310 µM) in test [1]; 128 µg/mL (≈ 310 µM) in test [2]; 64 µg/mL (≈ 155 µM) in [3]; 128 µg/mL (≈ 310 µM) in [4]; 1 µg/mL (≈ 2.42 µM) in [5]; 128 µg/mL (≈ 310 µM) in test [6]. The MIC in test [7] was determined as 8 µg/mL (≈ 19.4 µM); in test [8] it was 128 µg/mL (≈ 310 µM); in test [9], 128 µg/mL (≈ 310 µM); in test [10] it was 128 µg/mL (≈ 310 µM); in [11], 64 µg/mL (≈ 155 µM); in [12], 0.25 µg/mL (≈ 0.606 µM). The MIC in test [13] worked out at 0.125 µg/mL (≈ 0.303 µM); in test [14], 0.25 µg/mL (≈ 0.606 µM); in [15], 0.25 µg/mL (≈ 0.606 µM).

On to `CS(=O)(=O)C1=C(C(=O)O)N2C(=O)[C@@H](NC(=O)COc3ccccc3)[C@H]2CC1` (stereo in doubt; 7), for which the MIC in test [1] (setting [16]) is greater than 128 µg/mL; in test [2] (setting [16]), greater than 128 µg/mL; in [3] (setting [17]), 4 µg/mL (≈ 10.1 µM); in test [4] (setting [17]) it was greater than 128 µg/mL; in test [5] it was 16 µg/mL (≈ 40.6 µM); in test [6] (Klebsiella, read-out: MIC) it was greater than 128 µg/mL. The MIC in [7] (Klebsiella, read-out: MIC) is 8 µg/mL (≈ 20.3 µM); in test [8] (setting [19]), greater than 128 µg/mL; in test [9] (setting [20]) it was greater than 128 µg/mL; in [10] (setting [21]), greater than 128 µg/mL; in test [11], 8 µg/mL (≈ 20.3 µM); in test [12] (setting [22]) it was 0.5 µg/mL (≈ 1.27 µM). Moreover, the MIC in test [13] was 0.015 µg/mL (≈ 0.038 µM); in test [14] it was 0.06 µg/mL (≈ 0.152 µM); in test [15] (setting [25]), 0.25 µg/mL (≈ 0.634 µM).

For the compound `N[C@@H](C(=O)N[C@@H]1C(=O)N2C(C(=O)O)=C(Cl)CS[C@H]12)c1ccccc1` [CEFACLOR ANHYDROUS], the MIC in [1] (setting [16]) is greater than 128 µg/mL; in test [2] (setting [16]) it was 16 µg/mL (≈ 43.5 µM); in [3] (setting [17]), 0.5 µg/mL (≈ 1.36 µM); in test [4] (setting [17]), 1 µg/mL (≈ 2.72 µM); in [5] (setting [18]), 2 µg/mL (≈ 5.44 µM); in test [6] (Klebsiella, read-out: MIC) it was greater than 128 µg/mL. For the same compound, the MIC in test [7] (Klebsiella, read-out: MIC) was 0.25 µg/mL (≈ 0.68 µM); in test [8] (setting [19]) it was greater than 128 µg/mL; in [9] (setting [20]), greater than 128 µg/mL; in [10] (setting [21]), 64 µg/mL (≈ 174 µM); in [11] (Salmonella, read-out: MIC), 2 µg/mL (≈ 5.44 µM); in test [12] (setting [22]), 4 µg/mL (≈ 10.9 µM). The MIC was found to be 0.25 µg/mL (≈ 0.68 µM) in [13] (setting [23]), 1 µg/mL (≈ 2.72 µM) in test [14] (setting [24]) and 2 µg/mL (≈ 5.44 µM) in test [15] (setting [25]).

For the compound `CO/N=C(\C(=O)N[C@@H]1C(=O)N2C(C(=O)O)=C(COC(C)=O)CS[C@H]12)c1csc(N)n1` [CEFOTAXIME], the MIC is 32 µg/mL (≈ 70.3 µM) in test [1] (setting [16]); 0.125 µg/mL (≈ 0.274 µM) in test [2] (setting [16]); 0.03 µg/mL (≈ 0.0659 µM) in test [3] (setting [17]); 0.03 µg/mL (≈ 0.0659 µM) in test [4] (setting [17]); 0.015 µg/mL (≈ 0.0329 µM) in test [5] (setting [18]); 2 µg/mL (≈ 4.39 µM) in test [6] (Klebsiella, read-out: MIC). Also, the MIC in test [7] (Klebsiella, read-out: MIC) amounted to 0.008 µg/mL (≈ 0.0176 µM); in [8] (setting [19]), 0.25 µg/mL (≈ 0.549 µM); in [9] (setting [20]), 32 µg/mL (≈ 70.3 µM); in test [10] (setting [21]), 0.125 µg/mL (≈ 0.274 µM); in test [11] (Salmonella, read-out: MIC), 0.03 µg/mL (≈ 0.0659 µM); in test [12] (setting [22]), 2 µg/mL (≈ 4.39 µM). For the same compound, the MIC in test [13] (setting [23]) turned out to be 0.015 µg/mL (≈ 0.0329 µM); in [14] (setting [24]) it was 0.015 µg/mL (≈ 0.0329 µM); in [15] (setting [25]), 2 µg/mL (≈ 4.39 µM).
